Data reported in ChEMBL document CHEMBL1671800, “Synthesis and antimycobacterial properties of N-substituted 6-amino-5-cyanopyrazine-2-carboxamides” (2011).
≈ marks a conversion by molar mass, not a printed value. Calls of active or inactive are those of the source. The calls are words filed in the database; no cut-off is given here.

Legend:
[1] = test system: Mycobacterium tuberculosis; test: Antimycobacterial activity against Mycobacterium tuberculosis H37Rv CNCTC My 331/88 after 14 days by microdilution method; type: functional; settings: H37Rv CNCTC My 331/88, 336 h
In short: (§1)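 Compounds in DMSO were diluted in Šula's semisynthetic medium, pH 5.5, to final 200–3.125 μg/mL, with DMSO at most 1% (v/v). Mycobacteria were added as a suspension in isotonic saline and grown at 37 °C. MIC was read visually after 14 days as the lowest concentration inhibiting growth.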

Mycobacterium kansasii = test: Antimycobacterial activity against Mycobacterium kansasii CNCTC My 235/80 after 6 days by microdilution method; type: functional; settings: CNCTC My 235/80, 144 h
In short: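 Compounds were dissolved in DMSO and diluted in Šula's semisynthetic medium at pH 5.5, at final concentrations of 200 to 3.125 μg/mL in twofold steps; DMSO stayed ≤1% v/v. The strain was added as a suspension in isotonic saline and incubated at 37 °C. Growth was read visually after 6 days; MIC is the lowest concentration that inhibited growth. Pyrazinamide served as standard.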

Mycobacterium avium [2] = test: Antimycobacterial activity against Mycobacterium avium CNCTC My 80/72 after 14 days by microdilution method; type: functional; settings: CNCTC My 80/72, 336 h; in short: as §1
Mycobacterium avium [3] = test: Antimycobacterial activity against Mycobacterium avium CNCTC My 152/73 after 14 days by microdilution method; type: functional; settings: CNCTC My 152/73, 336 h; in short: as §1
Staphylococcus aureus [4] = test: Antibacterial activity against Staphylococcus aureus CCM 4516/08 after 24 to 48 hrs by broth microdilution method; type: functional, organism-based
In short: (§2)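 Strains subcultured on Mueller-Hinton agar at 35 °C and passaged onto MHA before testing. Inoculum suspended in sterile 0.85% saline and adjusted to 0.5 McFarland (1.5×10^8 CFU/mL). Compounds in DMSO (final ≤1% v/v) in Mueller-Hinton broth at pH 7.0, with medium and DMSO-alone controls. Static incubation at 35 °C; MIC taken as 95% growth inhibition versus control at 24 and 48 h.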

Escherichia coli = test: Antibacterial activity against Escherichia coli CCM 4517 after 24 to 48 hrs by broth microdilution method; type: functional, organism-based; in short: as §2
Pseudomonas aeruginosa = test: Antibacterial activity against Pseudomonas aeruginosa CCM 1961 after 24 to 48 hrs by broth microdilution method; type: functional, organism-based; in short: as §2
Staphylococcus aureus [5] = test: Antibacterial activity against methicillin-resistant Staphylococcus aureus H 5996/08 after 24 to 48 hrs by broth microdilution method; type: functional, organism-based
In short: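 Strains were subcultured on Mueller-Hinton agar at 35 °C, and the inoculum was suspended in 0.85% saline to 0.5 McFarland (1.5×10^8 CFU/mL). Microdilution was done in Mueller-Hinton broth, pH 7.0, with final DMSO at most 1% (v/v). MIC, set at 95% growth inhibition versus control, was read after 24 and 48 h of static incubation at 35 °C.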

[6] = test system: Staphylococcus epidermidis; test: Antibacterial activity against Staphylococcus epidermidis H 6966/08 after 24 to 48 hrs by broth microdilution method; type: functional, organism-based
Enterobacter sp. = test: Antibacterial activity against Enterobacter sp. J 14365/ 08 after 24 to 48 hrs by broth microdilution method; type: functional, organism-based
Klebsiella pneumoniae [7] = test: Antibacterial activity against Klebsiella pneumoniae D11750/08 after 24 to 48 hrs by broth microdilution method; type: functional, organism-based
Klebsiella pneumoniae [8] = test: Antibacterial activity against ESBL-positive Klebsiella pneumoniae J 14368/08 after 24 to 48 hrs by broth microdilution method; type: functional, organism-based
Candida albicans [9] = test: Antifungal activity against Candida albicans ATCC 44859 after 24 hrs by broth microdilution method; type: functional; settings: ATCC 44859, 24 h
In short: (§3)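 Broth microdilution. Compounds in DMSO were diluted twofold in RPMI 1640 with glutamine, buffered to pH 7.0 with MOPS. Final DMSO was at most 2.5% (v/v). Plates were incubated statically, in the dark and humid, at 35 °C and read at 24 and 48 h.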

Candida tropicalis [10] = test: Antifungal activity against Candida tropicalis 156 after 24 hrs by broth microdilution method; type: functional; settings: Candida tropicalis, 156, 24 h; in short: as §3
Pichia kudriavzevii [11] = test: Antifungal activity against Candida krusei E28 after 24 hrs by broth microdilution method; type: functional; settings: E28, 24 h; in short: as §3
Nakaseomyces glabratus [12] = test: Antifungal activity against Candida glabrata 20/I after 24 hrs by broth microdilution method; type: functional; in short: as §3
Trichosporon beigelii [13] = test: Antifungal activity against Trichosporon beigelii 1188 after 24 hrs by broth microdilution method; type: functional; settings: Trichosporon beigelii, 1188, 24 h; in short: as §3
Aspergillus fumigatus [14] = test: Antifungal activity against Aspergillus fumigatus 231 after 24 hrs by broth microdilution method; type: functional; settings: Aspergillus fumigatus, 231, 24 h; in short: as §3
Lichtheimia corymbifera [15] = test: Antifungal activity against Absidia corymbifera 272 after 24 hrs by broth microdilution method; type: functional; settings: Lichtheimia corymbifera, 272, 24 h; in short: as §3
[16] = test system: Trichophyton mentagrophytes; test: Antifungal activity against Trichophyton mentagrophytes 445 after 72 hrs by broth microdilution method; type: functional; settings: Trichophyton mentagrophytes, 445, 72 h
In short: (§4)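 Trichophyton mentagrophytes was tested by twofold broth microdilution in MOPS-buffered RPMI 1640 with glutamine, pH 7.0, with final DMSO at most 2.5% (v/v). Incubation was static, dark and humid at 35 °C, and plates were read at 72 and 120 h.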

[17] = test system: Trichophyton mentagrophytes; test: Antifungal activity against Trichophyton mentagrophytes 445 after 120 hrs by broth microdilution method; type: functional; settings: Trichophyton mentagrophytes, 445, 120 h; in short: as §4
Candida albicans [18] = test: Antifungal activity against Candida albicans ATCC 44859 after 48 hrs by broth microdilution method; type: functional; settings: ATCC 44859, 48 h; in short: as §3
Candida tropicalis [19] = test: Antifungal activity against Candida tropicalis 156 after 48 hrs by broth microdilution method; type: functional; settings: Candida tropicalis, 156, 48 h; in short: as §3
Pichia kudriavzevii [20] = test: Antifungal activity against Candida krusei E28 after 48 hrs by broth microdilution method; type: functional; settings: E28, 48 h; in short: as §3
Nakaseomyces glabratus [21] = test: Antifungal activity against Candida glabrata 20/I after 48 hrs by broth microdilution method; type: functional; in short: as §3
Trichosporon beigelii [22] = test: Antifungal activity against Trichosporon beigelii 1188 after 48 hrs by broth microdilution method; type: functional; settings: Trichosporon beigelii, 1188, 48 h; in short: as §3
Aspergillus fumigatus [23] = test: Antifungal activity against Aspergillus fumigatus 231 after 48 hrs by broth microdilution method; type: functional; settings: Aspergillus fumigatus, 231, 48 h; in short: as §3
Lichtheimia corymbifera [24] = test: Antifungal activity against Absidia corymbifera 272 after 48 hrs by broth microdilution method; type: functional; settings: Lichtheimia corymbifera, 272, 48 h; in short: as §3

`CN1CCN(c2nc(C(N)=O)cnc2C#N)CC1` was tested, and the MIC [1] was greater than 200 mg/L, the MIC (Mycobacterium kansasii) was greater than 200 mg/L and the MIC (Mycobacterium avium [2]) was greater than 200 mg/L. The MIC (Mycobacterium avium [3]) was greater than 200 mg/L, the Activity (Staphylococcus aureus [4]) was “inactive” and the Activity (Escherichia coli) was “inactive”. For the same molecule, the Activity (Pseudomonas aeruginosa) was “inactive”, the Activity (Staphylococcus aureus [5]) was “inactive” and the Activity [6] was “inactive”. The Activity (Enterobacter sp.) was “inactive”, the Activity (Klebsiella pneumoniae [7]) was “inactive” and the Activity (Klebsiella pneumoniae [8]) was “inactive”.

For `CCCNc1nc(C(N)=O)cnc1C#N`, the MIC [1] was 50 mg/L (≈ 244 µM), the MIC (Mycobacterium kansasii) was greater than 200 mg/L and the MIC (Mycobacterium avium [2]) was greater than 200 mg/L. For the same molecule, the MIC (Mycobacterium avium [3]) was greater than 200 mg/L, the Activity (Staphylococcus aureus [4]) was “inactive” and the Activity (Escherichia coli) was “inactive”. For the same molecule, the Activity (Pseudomonas aeruginosa) was “inactive”, the Activity (Staphylococcus aureus [5]) was “inactive” and the Activity [6] was “inactive”. The Activity (Enterobacter sp.) was “inactive”, the Activity (Klebsiella pneumoniae [7]) was “inactive” and the Activity (Klebsiella pneumoniae [8]) was “inactive”.

With `CNc1nc(C(N)=O)cnc1C#N` the MIC [1] was 200 mg/L (≈ 1130 µM), the MIC (Mycobacterium kansasii) was greater than 200 mg/L and the MIC (Mycobacterium avium [2]) was greater than 200 mg/L. For the same molecule, the MIC (Mycobacterium avium [3]) was greater than 200 mg/L, the Activity (Staphylococcus aureus [4]) was “inactive” and the Activity (Escherichia coli) was “inactive”. For the same molecule, the Activity (Pseudomonas aeruginosa) was “inactive”, the Activity (Staphylococcus aureus [5]) was “inactive” and the Activity [6] was “inactive”. The Activity (Enterobacter sp.) was “inactive”, the Activity (Klebsiella pneumoniae [7]) was “inactive” and the Activity (Klebsiella pneumoniae [8]) was “inactive”.

`CCCCCCCNc1nc(C(N)=O)cnc1C#N` was tested, and the MIC [1] was 12.5 mg/L (≈ 47.8 µM), the MIC (Mycobacterium kansasii) was 100 mg/L (≈ 383 µM) and the MIC (Mycobacterium avium [2]) was 100 mg/L (≈ 383 µM). The MIC (Mycobacterium avium [3]) was 100 mg/L (≈ 383 µM), the Activity (Staphylococcus aureus [4]) was “inactive” and the Activity (Escherichia coli) was “inactive”. The Activity (Pseudomonas aeruginosa) was “inactive”, the Activity (Staphylococcus aureus [5]) was “inactive” and the Activity [6] was “inactive”. The Activity (Enterobacter sp.) was “inactive”, the Activity (Klebsiella pneumoniae [7]) was “inactive” and the Activity (Klebsiella pneumoniae [8]) was “inactive”.

Work on `N#Cc1ncc(C(N)=O)nc1N1CCOCC1` yielded an MIC [1] greater than 200 mg/L, an MIC (Mycobacterium kansasii) greater than 200 mg/L and an MIC (Mycobacterium avium [2]) greater than 200 mg/L. For the same molecule, the MIC (Mycobacterium avium [3]) was greater than 200 mg/L, the Activity (Staphylococcus aureus [4]) was “inactive” and the Activity (Escherichia coli) was “inactive”. For the same molecule, the Activity (Pseudomonas aeruginosa) was “inactive”, the Activity (Staphylococcus aureus [5]) was “inactive” and the Activity [6] was “inactive”. The Activity (Enterobacter sp.) was “inactive”, the Activity (Klebsiella pneumoniae [7]) was “inactive” and the Activity (Klebsiella pneumoniae [8]) was “inactive”.

In the case of `OC(Cn1cncn1)(Cn1cncn1)c1ccc(F)cc1F` [FLUCONAZOLE], the MIC (Candida albicans [9]) was 0.24 µM (≈ 0.0735 µg/mL), the MIC (Candida tropicalis [10]) was greater than 500 µM and the MIC (Pichia kudriavzevii [11]) was 125 µM (≈ 38.3 µg/mL). It also gave an MIC (Nakaseomyces glabratus [12]) of 62.5 µM (≈ 19.1 µg/mL), an MIC (Trichosporon beigelii [13]) of 250 µM (≈ 76.6 µg/mL) and an MIC (Aspergillus fumigatus [14]) greater than 500 µM. It also gave an MIC (Lichtheimia corymbifera [15]) greater than 500 µM, an MIC [16] of 7.81 µM (≈ 2.39 µg/mL) and an MIC [17] of 125 µM (≈ 38.3 µg/mL). The MIC (Candida albicans [18]) was 0.24 µM (≈ 0.0735 µg/mL), the MIC (Candida tropicalis [19]) was greater than 500 µM and the MIC (Pichia kudriavzevii [20]) was 250 µM (≈ 76.6 µg/mL). The MIC (Nakaseomyces glabratus [21]) was 250 µM (≈ 76.6 µg/mL), the MIC (Trichosporon beigelii [22]) was 500 µM (≈ 153 µg/mL) and the MIC (Aspergillus fumigatus [23]) was greater than 500 µM. The MIC (Lichtheimia corymbifera [24]) was greater than 500 µM.

Molecule `CCCCCCCCNc1nc(C(N)=O)cnc1C#N` has an MIC [1] greater than 200 mg/L, an MIC (Mycobacterium kansasii) greater than 200 mg/L and an MIC (Mycobacterium avium [2]) greater than 200 mg/L. The MIC (Mycobacterium avium [3]) was greater than 200 mg/L, the Activity (Staphylococcus aureus [4]) was “inactive” and the Activity (Escherichia coli) was “inactive”. The Activity (Pseudomonas aeruginosa) was “inactive”, the Activity (Staphylococcus aureus [5]) was “inactive” and the Activity [6] was “inactive”. For the same molecule, the Activity (Enterobacter sp.) was “inactive”, the Activity (Klebsiella pneumoniae [7]) was “inactive” and the Activity (Klebsiella pneumoniae [8]) was “inactive”.

`CCN(CC)c1nc(C(N)=O)cnc1C#N` gave an MIC [1] greater than 200 mg/L, an MIC (Mycobacterium kansasii) greater than 200 mg/L and an MIC (Mycobacterium avium [2]) greater than 200 mg/L. For the same molecule, the MIC (Mycobacterium avium [3]) was greater than 200 mg/L, the Activity (Staphylococcus aureus [4]) was “inactive” and the Activity (Escherichia coli) was “inactive”. For the same molecule, the Activity (Pseudomonas aeruginosa) was “inactive”, the Activity (Staphylococcus aureus [5]) was “inactive” and the Activity [6] was “inactive”. The Activity (Enterobacter sp.) was “inactive”, the Activity (Klebsiella pneumoniae [7]) was “inactive” and the Activity (Klebsiella pneumoniae [8]) was “inactive”.
